Assay results reported in ChEMBL document CHEMBL1926642, “Relevance of the C-5 position to schweinfurthin induced cytotoxicity” (2011).

Legend:
Assay type in all cases: functional
[1] = test system: K562; assay: Growth inhibition of human K562 cells after 48 hrs by sulforhodamine B assay; conditions: K562, 48 h
[2] = test system: MOLT-4; assay: Growth inhibition of human MOLT4 cells after 48 hrs by sulforhodamine B assay; conditions: MOLT-4, 48 h
[3] = test system: HOP-62; assay: Growth inhibition of human HOP62 cells after 48 hrs by sulforhodamine B assay; conditions: HOP-62, 48 h
[4] = test system: HOP-92; assay: Growth inhibition of human HOP92 cells after 48 hrs by sulforhodamine B assay; conditions: HOP-92, 48 h
[5] = test system: NCI-H226; assay: Growth inhibition of human NCI-H226 cells after 48 hrs by sulforhodamine B assay; conditions: NCI-H226, 48 h
[6] = test system: NCI-H322M; assay: Growth inhibition of human NCI-H322M cells after 48 hrs by sulforhodamine B assay
[7] = test system: NCI-H460; assay: Growth inhibition of human NCI-H460 cells after 48 hrs by sulforhodamine B assay; conditions: NCI-H460, 48 h
[8] = test system: COLO 205; assay: Growth inhibition of human COLO205 cells after 48 hrs by sulforhodamine B assay; conditions: COLO 205, 48 h
[9] = test system: HCT-15; assay: Growth inhibition of human HCT15 cells after 48 hrs by sulforhodamine B assay; conditions: HCT-15, 48 h
[10] = test system: HT-29; assay: Growth inhibition of human HT-29 cells after 48 hrs by sulforhodamine B assay; conditions: HT-29, 48 h
[11] = test system: KM12; assay: Growth inhibition of human KM12 cells after 48 hrs by sulforhodamine B assay; conditions: KM12, 48 h
[12] = test system: SF-295; assay: Growth inhibition of human SF295 cells after 48 hrs by sulforhodamine B assay; conditions: SF-295, 48 h
[13] = test system: SNB-75; assay: Growth inhibition of human SNB75 cells after 48 hrs by sulforhodamine B assay; conditions: SNB-75, 48 h
[14] = test system: Malme-3M; assay: Growth inhibition of human MALME-3M cells after 48 hrs by sulforhodamine B assay
[15] = test system: M14; assay: Growth inhibition of human M14 cells after 48 hrs by sulforhodamine B assay; conditions: M14, 48 h
[16] = test system: UACC-257; assay: Growth inhibition of human UACC257 cells after 48 hrs by sulforhodamine B assay; conditions: UACC-257, 48 h
[17] = test system: UACC-62; assay: Growth inhibition of human UACC62 cells after 48 hrs by sulforhodamine B assay; conditions: UACC-62, 48 h
[18] = test system: NCI/ADR-RES; assay: Growth inhibition of human NCI/ADR-RES cells after 48 hrs by sulforhodamine B assay
[19] = test system: 786-0; assay: Growth inhibition of human 786-0 cells after 48 hrs by sulforhodamine B assay; conditions: 786-0, 48 h
[20] = test system: ACHN; assay: Growth inhibition of human ACHN cells after 48 hrs by sulforhodamine B assay
[21] = test system: SN12C; assay: Growth inhibition of human SN12C cells after 48 hrs by sulforhodamine B assay
[22] = test system: TK-10; assay: Growth inhibition of human TK10 cells after 48 hrs by sulforhodamine B assay; conditions: TK-10, 48 h
[23] = test system: UO-31; assay: Growth inhibition of human UO31 cells after 48 hrs by sulforhodamine B assay; conditions: UO-31, 48 h
[24] = test system: PC-3; assay: Growth inhibition of human PC3 cells after 48 hrs by sulforhodamine B assay; conditions: PC-3, 48 h
[25] = test system: DU-145; assay: Growth inhibition of human DU145 cells after 48 hrs by sulforhodamine B assay; conditions: DU-145, 48 h
[26] = test system: MCF7; assay: Growth inhibition of human MCF7 cells after 48 hrs by sulforhodamine B assay; conditions: MCF7, 48 h
[27] = test system: T47D; assay: Growth inhibition of human T47D cells after 48 hrs by sulforhodamine B assay
[28] = test system: MDA-MB-468; assay: Growth inhibition of human MDA-MB-468 cells after 48 hrs by sulforhodamine B assay; conditions: MDA-MB-468, 48 h
[29] = test system: SR; assay: Growth inhibition of human SR cells after 48 hrs by sulforhodamine B assay
[30] = test system: UO-31; assay: Cytotoxicity against human UO31 cells assessed as cell growth at 10 uM after 48 hrs by sulforhodamine B assay relative to control; conditions: UO-31, 48 h, read-out: Activity
[31] = test system: EKVX; assay: Cytotoxicity against human EKVX cells assessed as cell growth at 10 uM after 48 hrs by sulforhodamine B assay relative to control; conditions: read-out: Activity
How it was run: (§1)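 Compounds went through the NCI 60 cell-line screen, whose current protocol tests first at a single dose.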

[32] = test system: NCI/ADR-RES; assay: Cytotoxicity against human NCI/ADR-RES cells assessed as cell growth at 10 uM after 48 hrs by sulforhodamine B assay relative to control; conditions: read-out: Activity; how it was run: as §1
[33] = test system: SK-OV-3; assay: Cytotoxicity against human SKOV3 cells assessed as cell growth at 10 uM after 48 hrs by sulforhodamine B assay relative to control; conditions: SK-OV-3, 48 h, read-out: Activity; how it was run: as §1
[34] = read-out: pLC50 (the source's name) (converted)

SMILES: COc1cc(/C=C/c2cc(O)c3c(c2)C[C@@H]2C(C)(C)[C@H](O)CC[C@@]2(C)O3)cc(O)c1C/C=C(\C)CCC=C(C)C
- GI50 [1]: 0.263 µM
- LC50 [1]: 100 µM
- TGI ([1]; read-out: pTGI (converted)): 6.92 µM
- GI50 [2]: 0.0339 µM
- LC50 [2]: 100 µM
- TGI ([2]; read-out: pTGI (converted)): 0.245 µM
- GI50 [3]: 0.479 µM
- LC50 [3]: 30.2 µM
- TGI ([3]; read-out: pTGI (converted)): 8.13 µM
- GI50 [4]: 2.29 µM
- LC50 [4]: 50.1 µM
- TGI ([4]; read-out: pTGI (converted)): 6.61 µM
- GI50 [5]: 5.89 µM
- LC50 [5]: 55 µM
- TGI ([5]; read-out: pTGI (converted)): 21.4 µM
- GI50 [6]: 3.39 µM
- LC50 [6]: 43.7 µM
- TGI ([6]; read-out: pTGI (converted)): 14.1 µM
- GI50 [7]: 0.339 µM
- LC50 (concentration killing 50% of cells) [7]: 64.6 µM
- TGI ([7]; read-out: pTGI (converted)): 9.12 µM
- GI50 [8]: 0.575 µM
- LC50 [8]: 7.24 µM
- TGI ([8]; read-out: pTGI (converted)): 2.24 µM
- GI50 [9]: 1.12 µM
- LC50 [9]: 7.94 µM
- TGI ([9]; read-out: pTGI (converted)): 2.95 µM
- GI50 [10]: 1.23 µM
- LC50 (concentration killing 50% of cells) [10]: 27.5 µM
- TGI ([10]; read-out: pTGI (converted)): 4.9 µM
- GI50 [11]: 1.17 µM
- LC50 [11]: 7.08 µM
- TGI ([11]; read-out: pTGI (converted)): 2.88 µM
- LC50 [12]: 26.9 µM
- GI50 ([12]; read-out: GI50): 0.022 µM
- GI50 ([12]; read-out: pGI50 (converted)): 0.024 µM
- TGI ([12]; read-out: pTGI (converted)): 0.195 µM
- GI50 [13]: 0.123 µM
- LC50 [13]: 33.9 µM
- TGI ([13]; read-out: pTGI (converted)): 6.31 µM
- GI50 [14]: 1.95 µM
- LC50 [14]: 30.9 µM
- TGI ([14]; read-out: pTGI (converted)): 5.13 µM
- GI50 [15]: 1.1 µM
- LC50 [15]: 18.6 µM
- TGI ([15]; read-out: pTGI (converted)): 3.47 µM
- GI50 [16]: 7.59 µM
- LC50 [16]: 61.7 µM
- TGI ([16]; read-out: pTGI (converted)): 23.4 µM
- GI50 [17]: 0.204 µM
- LC50 (50% lethal concentration) [17]: 7.41 µM
- TGI ([17]; read-out: pTGI (converted)): 0.794 µM
- GI50 [18]: 2.57 µM
- LC50 [18]: 58.9 µM
- TGI ([18]; read-out: pTGI (converted)): 10.2 µM
- GI50 [19]: 0.0339 µM
- CC50 [19, 34]: 15.5 µM
- TGI ([19]; read-out: pTGI (converted)): 1.45 µM
- GI50 [20]: 1.78 µM
- LC50 [20]: 36.3 µM
- TGI ([20]; read-out: pTGI (converted)): 12 µM
- GI50 [21]: 1.51 µM
- LC50 [21]: 8.51 µM
- TGI ([21]; read-out: pTGI (converted)): 3.63 µM
- GI50 [22]: 2.19 µM
- LC50 [22]: 41.7 µM
- TGI ([22]; read-out: pTGI (converted)): 8.91 µM
- GI50 [23]: 0.178 µM
- LC50 [23]: 37.2 µM
- TGI ([23]; read-out: pTGI (converted)): 11.5 µM
- GI50 [24]: 0.372 µM
- CC50 [24, 34]: 41.7 µM
- TGI ([24]; read-out: pTGI (converted)): 5.25 µM
- GI50 [25]: 2 µM
- LC50 [25]: 77.6 µM
- TGI ([25]; read-out: pTGI (converted)): 11.7 µM
- GI50 [26]: 0.309 µM
- LC50 [26]: 29.5 µM
- TGI ([26]; read-out: pTGI (converted)): 3.47 µM
- GI50 [27]: 1.41 µM
- LC50 [27]: 39.8 µM
- TGI ([27]; read-out: pTGI (converted)): 7.08 µM
- GI50 [28]: 1.1 µM
- LC50 [28]: 9.12 µM
- TGI ([28]; read-out: pTGI (converted)): 3.16 µM
- GI50 [29]: 0.288 µM
- LC50 [29]: 100 µM
- TGI ([29]; read-out: pTGI (converted)): 4.07 µM

SMILES: COc1cc(/C=C/c2cc(Br)c3c(c2)C[C@@H]2C(C)(C)[C@H](O)CC[C@@]2(C)O3)cc(O)c1C/C=C(\C)CCC=C(C)C
- growth at 10 µM [30]: 91%
- growth at 10 µM [31]: 107%
- growth at 10 µM [32]: 105%
- growth at 10 µM [33]: 116%

SMILES: COCc1cc(/C=C/c2cc(O)c(C/C=C(\C)CCC=C(C)C)c(OC)c2)cc2c1O[C@]1(C)CC[C@@H](O)C(C)(C)[C@H]1C2
- growth at 10 µM [30]: 98.4%
- growth at 10 µM [31]: 118%
- growth at 10 µM [32]: 100%
- growth at 10 µM [33]: 145%
